# How the values were obtained:
# Type in all cases: functional
# [1] = system: Serratia sp.; experiment: Antibacterial activity against Serratia spp. by broth microdilution method
# In short: (§1)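 MICs were determined by CLSI broth microdilution against clinical isolate panels that included aminoglycoside-resistant isolates. […] MIC90 was derived per group and not calculated when n was <10. Imipenem, ceftobiprole, ciprofloxacin and tigecycline MICs were also determined for the resistant isolates.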
# [2] = system: Klebsiella sp.; experiment: Antibacterial activity against Klebsiella spp. by broth microdilution method; in short: as §1
# [3] = system: Acinetobacter sp.; experiment: Antibacterial activity against Acinetobacter spp. by broth microdilution method; in short: as §1
# [4] = system: Pseudomonas aeruginosa; experiment: Antibacterial activity against Pseudomonas aeruginosa by broth microdilution method; in short: as §1
# [5] = Antibacterial activity against indole positive Proteae by broth microdilution method; in short: as §1
# [6] = system: Citrobacter; experiment: Antibacterial activity against Citrobacter spp. by broth microdilution method; in short: as §1
# [7] = system: Staphylococcus sp.; experiment: Antibacterial activity against Staphylococcus spp. by broth microdilution method; in short: as §1
# [8] = system: Escherichia coli; experiment: Antibacterial activity against Escherichia coli by broth microdilution method; in short: as §1
# [9] = system: Proteus mirabilis; experiment: Antibacterial activity against Proteus mirabilis by broth microdilution method; in short: as §1
# [10] = system: Enterobacter sp.; experiment: Antibacterial activity against Enterobacter spp. by broth microdilution method; in short: as §1
# [11] = system: Pseudomonas aeruginosa; experiment: Antibacterial activity against Pseudomonas aeruginosa expressing AAC(3)-1 by broth microdilution method
# [12] = system: Escherichia coli; experiment: Antibacterial activity against aminoglycoside-resistant Escherichia coli expressing ANT(6')-1 by broth microdilution method
# In short: (§2)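 Clinical aminoglycoside-resistant isolates were each carrying a single aminoglycoside-modifying enzyme. […] MICs were determined by CLSI broth microdilution.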
# [13] = system: Acinetobacter; experiment: Antibacterial activity against aminoglycoside-resistant Acinetobacter spp. expressing APH(3')-6 by broth microdilution method; in short: as §2
# [14] = system: Escherichia coli; experiment: Antibacterial activity against aminoglycoside-resistant Escherichia coli expressing armA methylase by broth microdilution method
# In short: (§3)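 MICs were measured by broth microdilution following CLSI guidance. The strains formed a 25-strain screening panel with diverse aminoglycoside resistance mechanisms. The panel included Gram-negative and S. aureus strains carrying key aminoglycoside-modifying enzymes, strains with altered permeability or efflux, and an armA ribosomal methyltransferase strain.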
# [15] = system: Pseudomonas aeruginosa; experiment: Antibacterial activity against Pseudomonas aeruginosa expressing mexXY operon by broth microdilution method; in short: as §3
# [16] = system: Serratia liquefaciens; experiment: Antibacterial activity against aminoglycoside-resistant Serratia liquefaciens expressing AAC(3)-2 by broth microdilution method; in short: as §2
# [17] = system: Pseudomonas aeruginosa; experiment: Antibacterial activity against Pseudomonas aeruginosa expressing AAC(6')-2 by broth microdilution method
# [18] = system: Staphylococcus aureus; experiment: Antibacterial activity against aminoglycoside-resistant Staphylococcus aureus expressing APH(2'') + AAC(6')-1 by broth microdilution method; in short: as §2
# [19] = system: Klebsiella pneumoniae; experiment: Antibacterial activity against aminoglycoside-resistant Klebsiella pneumoniae expressing AAC(3)-2 by broth microdilution method; in short: as §2
# [20] = system: Klebsiella oxytoca; experiment: Antibacterial activity against aminoglycoside-resistant Klebsiella oxytoca expressing AAC(6')-1 by broth microdilution method; in short: as §2
# [21] = system: Staphylococcus epidermidis; experiment: Antibacterial activity against aminoglycoside-resistant Staphylococcus epidermidis expressing APH(2'') + AAC(6')-1 by broth microdilution method; in short: as §2
# [22] = system: Serratia marcescens; experiment: Antibacterial activity against aminoglycoside-resistant Serratia marcescens expressing ANT(2''), AAC(6') by broth microdilution method; in short: as §3
# [23] = system: Acinetobacter baumannii; experiment: Antibacterial activity against aminoglycoside-resistant Acinetobacter baumannii expressing APH(3')-6 by broth microdilution method; in short: as §2
# [24] = system: Escherichia coli; experiment: Antibacterial activity against aminoglycoside-resistant Escherichia coli expressing AAC(6')-1 by broth microdilution method; in short: as §2
# [25] = system: Enterobacter cloacae; experiment: Antibacterial activity against aminoglycoside-resistant Enterobacter cloacae expressing AAC(6')-1 by broth microdilution method; in short: as §2
# [26] = system: Staphylococcus epidermidis; experiment: Antibacterial activity against aminoglycoside-resistant Staphylococcus epidermidis expressing APH(3')-3 by broth microdilution method
# [27] = system: Klebsiella pneumoniae; experiment: Antibacterial activity against aminoglycoside-resistant Klebsiella pneumoniae expressing AAC(3)-1 by broth microdilution method; in short: as §2
# [28] = system: Pseudomonas aeruginosa; experiment: Antibacterial activity against Pseudomonas aeruginosa ATCC 27853 by broth microdilution method
# [29] = system: Escherichia coli; experiment: Antibacterial activity against aminoglycoside-resistant Escherichia coli expressing AAC(3)-2 by broth microdilution method; in short: as §2
# [30] = system: Escherichia coli; experiment: Antibacterial activity against Escherichia coli ATCC 25922 by broth microdilution method; in short: as §3
# [31] = system: Klebsiella aerogenes; experiment: Antibacterial activity against aminoglycoside-resistant Enterobacter aerogenes expressing AAC(6')-1 by broth microdilution method; in short: as §2
# [32] = system: Klebsiella aerogenes; experiment: Antibacterial activity against aminoglycoside-resistant Enterobacter aerogenes expressing AAC(3)-2 by broth microdilution method; in short: as §2
# [33] = system: Klebsiella pneumoniae; experiment: Antibacterial activity against aminoglycoside-resistant Klebsiella pneumoniae expressing AAC(6')-1 by broth microdilution method; in short: as §2
# [34] = system: Pseudomonas aeruginosa; experiment: Antibacterial activity against aminoglycoside-resistant Pseudomonas aeruginosa expressing ANT(2'')-1 by broth microdilution method; in short: as §2
# [35] = system: Citrobacter freundii; experiment: Antibacterial activity against aminoglycoside-resistant Citrobacter freundii expressing AAC(6')-1 by broth microdilution method; in short: as §2
# [36] = system: Pseudomonas aeruginosa; experiment: Antibacterial activity against Pseudomonas aeruginosa expressing ANT(4')-2 by broth microdilution method; in short: as §3
# [37] = system: Pseudomonas aeruginosa; experiment: Antibacterial activity against wild type Pseudomonas aeruginosa expressing efflux pump by broth microdilution method
# In short: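 MIC was determined by CLSI broth microdilution, read in μg/ml. The strain came from a 25-strain screening panel with diverse aminoglycoside resistance mechanisms. The panel included strains with changes in permeability or efflux, key aminoglycoside-modifying enzymes and an armA methyltransferase strain.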
# [38] = system: Staphylococcus aureus; experiment: Antibacterial activity against aminoglycoside-resistant Staphylococcus aureus expressing ANT(4',4'')-2 by broth microdilution method; in short: as §2
# [39] = system: Klebsiella pneumoniae; experiment: Antibacterial activity against Klebsiella pneumoniae ATCC 10031 by broth microdilution method; in short: as §3
# [40] = system: Staphylococcus aureus; experiment: Antibacterial activity against aminoglycoside-resistant Staphylococcus aureus expressing APH(2'') + AAC(6') by broth microdilution method; in short: as §3
# [41] = system: Klebsiella oxytoca; experiment: Antibacterial activity against aminoglycoside-resistant Klebsiella oxytoca expressing AAC(3)-2 by broth microdilution method; in short: as §2
# [42] = system: Serratia marcescens; experiment: Antibacterial activity against aminoglycoside-resistant Serratia marcescens expressing AAC(6')-1 by broth microdilution method; in short: as §2
# [43] = system: Escherichia coli; experiment: Antibacterial activity against aminoglycoside-resistant Escherichia coli expressing ANT(2'')-1 by broth microdilution method; in short: as §2
# [44] = system: Acinetobacter baumannii; experiment: Antibacterial activity against Acinetobacter baumannii ATCC 19606 by broth microdilution method; conditions: ATCC 19606 = CIP 70.34 = JCM 6841; in short: as §3
# [45] = system: Staphylococcus epidermidis; experiment: Antibacterial activity against aminoglycoside-resistant Staphylococcus epidermidis expressing ANT(4',4'')-2 by broth microdilution method; in short: as §2
# [46] = system: Enterobacter cloacae; experiment: Antibacterial activity against aminoglycoside-resistant Enterobacter cloacae expressing AAC(3)-2 by broth microdilution method; in short: as §2
# [47] = system: Pseudomonas aeruginosa; experiment: Antibacterial activity against aminoglycoside-resistant Pseudomonas aeruginosa expressing AAC(6')-2 by broth microdilution method; in short: as §2
# [48] = system: Klebsiella pneumoniae; experiment: Antibacterial activity against aminoglycoside-resistant Klebsiella pneumoniae expressing AAC(3)-4 by broth microdilution method; in short: as §2
# [49] = system: Escherichia coli; experiment: Antibacterial activity against aminoglycoside-resistant Escherichia coli expressing ANT(3)-2 by broth microdilution method; in short: as §2
# [50] = system: Acinetobacter baumannii; experiment: Antibacterial activity against aminoglycoside-resistant Acinetobacter baumannii expressing ANT(2'')-1 by broth microdilution method; in short: as §2
# [51] = system: Acinetobacter calcoaceticus; experiment: Antibacterial activity against aminoglycoside-resistant Acinetobacter calcoaceticus expressing AAC(6')-1 by broth microdilution method; in short: as §2
# [52] = system: Escherichia coli; experiment: Antibacterial activity against aminoglycoside-resistant Escherichia coli expressing AAC(3)-4 by broth microdilution method; in short: as §2
# [53] = system: Pseudomonas aeruginosa; experiment: Antibacterial activity against efflux pump deficient Pseudomonas aeruginosa by broth microdilution method
# [54] = system: Acinetobacter baumannii; experiment: Antibacterial activity against aminoglycoside-resistant Acinetobacter baumannii expressing […] by broth microdilution method; in short: as §2
# [55] = system: Citrobacter freundii; experiment: Antibacterial activity against aminoglycoside-resistant Citrobacter freundii expressing AAC(3)-2 by broth microdilution method; in short: as §2
# [56] = system: Acinetobacter baumannii; experiment: Antibacterial activity against aminoglycoside-susceptible Acinetobacter baumannii by broth microdilution method
compound,measurement,setting,value
CN(C)c1cc(NC(=O)CNC(C)(C)C)c(O)c2c1C[C@H]1C[C@H]3[C@H](N(C)C)C(O)=C(C(N)=O)C(=O)[C@@]3(O)C(O)=C1C2=O [TIGECYCLINE],MIC50,[1]; Serratia sp. (in: enterobacteria),2 µg/mL
same,MIC50,[2],1 µg/mL
same,MIC90,[2],2 µg/mL
same,MIC50,[3],2 µg/mL
same,MIC90,[3],16 µg/mL
same,MIC50,[4],16 µg/mL
same,MIC90,[4],> 16 µg/mL
same,MIC50,[5],2 µg/mL
same,MIC50,[6],0.5 µg/mL
same,MIC50,[7],0.25 µg/mL
same,MIC90,[7],0.5 µg/mL
same,MIC50,[8],0.25 µg/mL
same,MIC90,[8],0.5 µg/mL
same,MIC50,[9],4 µg/mL
same,MIC90,[9],8 µg/mL
same,MIC50,[10],0.5 µg/mL
same,MIC90,[10],4 µg/mL
GENTAMICIN,MIC,[11],64 µg/mL
same,MIC,[12],4 µg/mL
same,MIC,[13],1 µg/mL
same,MIC50,[1],64 µg/mL
same,MIC,[14],> 64 µg/mL
same,MIC50,[2],32 µg/mL
same,MIC90,[2],> 64 µg/mL
same,MIC,[15],2 µg/mL
same,MIC,[16],62 µg/mL
same,MIC,[17],32 µg/mL
same,MIC,[18],50 µg/mL
same,MIC50,[3],> 64 µg/mL
same,MIC90,[3],> 64 µg/mL
same,MIC,[19],62 µg/mL
same,MIC,[20],1 µg/mL
same,MIC,[21],50 µg/mL
same,MIC,[22],4 µg/mL
same,MIC,[23],4 µg/mL
same,MIC50,[4],> 64 µg/mL
same,MIC90,[4],> 64 µg/mL
same,MIC,[24],1 µg/mL
same,MIC,[25],1 µg/mL
same,MIC,[26],1 µg/mL
same,MIC50,[5],> 64 µg/mL
same,MIC,[27],32 µg/mL
same,MIC,[28],1 µg/mL
same,MIC50,[6],> 64 µg/mL
same,MIC,[29],62 µg/mL
same,MIC,[30],1 µg/mL
same,MIC50,[7],32 µg/mL
same,MIC90,[7],> 64 µg/mL
same,MIC,[31],1 µg/mL
same,MIC,[32],62 µg/mL
same,MIC,[33],1 µg/mL
same,MIC,[34],56 µg/mL
same,MIC,[35],1 µg/mL
same,MIC,[36],4 µg/mL
same,MIC,[37],1 µg/mL
same,MIC,[38],1 µg/mL
same,MIC,[39],0.125 µg/mL
same,MIC,[40],> 64 µg/mL
same,MIC,[41],62 µg/mL
same,MIC,[42],1 µg/mL
same,MIC,[43],> 64 µg/mL
same,MIC,[44],16 µg/mL
same,MIC50,[8],64 µg/mL
same,MIC90,[8],> 64 µg/mL
same,MIC,[45],1 µg/mL
same,MIC,[46],62 µg/mL
same,MIC50,[9],32 µg/mL
same,MIC90,[9],> 64 µg/mL
same,MIC,[47],64 µg/mL
same,MIC,[48],16 µg/mL
same,MIC,[49],> 64 µg/mL
same,MIC,[50],> 64 µg/mL
same,MIC50,[10],32 µg/mL
same,MIC90,[10],> 64 µg/mL
same,MIC,[51],8 µg/mL
same,MIC,[52],16 µg/mL
same,MIC,[53],0.125 µg/mL
same,MIC,[54],16 µg/mL
same,MIC,[55],62 µg/mL
same,MIC,[56],1 µg/mL

# From ChEMBL document CHEMBL1687796, “Synthesis and spectrum of the neoglycoside ACHN-490” (2010)
